Calls of active or inactive are those of the source. The rule behind the calls is not given here.

The target of assay [1] is T1, Toll-like receptor 9 (Mus musculus) (UniProt Q9EQU3).
T1 sequence (whole entry): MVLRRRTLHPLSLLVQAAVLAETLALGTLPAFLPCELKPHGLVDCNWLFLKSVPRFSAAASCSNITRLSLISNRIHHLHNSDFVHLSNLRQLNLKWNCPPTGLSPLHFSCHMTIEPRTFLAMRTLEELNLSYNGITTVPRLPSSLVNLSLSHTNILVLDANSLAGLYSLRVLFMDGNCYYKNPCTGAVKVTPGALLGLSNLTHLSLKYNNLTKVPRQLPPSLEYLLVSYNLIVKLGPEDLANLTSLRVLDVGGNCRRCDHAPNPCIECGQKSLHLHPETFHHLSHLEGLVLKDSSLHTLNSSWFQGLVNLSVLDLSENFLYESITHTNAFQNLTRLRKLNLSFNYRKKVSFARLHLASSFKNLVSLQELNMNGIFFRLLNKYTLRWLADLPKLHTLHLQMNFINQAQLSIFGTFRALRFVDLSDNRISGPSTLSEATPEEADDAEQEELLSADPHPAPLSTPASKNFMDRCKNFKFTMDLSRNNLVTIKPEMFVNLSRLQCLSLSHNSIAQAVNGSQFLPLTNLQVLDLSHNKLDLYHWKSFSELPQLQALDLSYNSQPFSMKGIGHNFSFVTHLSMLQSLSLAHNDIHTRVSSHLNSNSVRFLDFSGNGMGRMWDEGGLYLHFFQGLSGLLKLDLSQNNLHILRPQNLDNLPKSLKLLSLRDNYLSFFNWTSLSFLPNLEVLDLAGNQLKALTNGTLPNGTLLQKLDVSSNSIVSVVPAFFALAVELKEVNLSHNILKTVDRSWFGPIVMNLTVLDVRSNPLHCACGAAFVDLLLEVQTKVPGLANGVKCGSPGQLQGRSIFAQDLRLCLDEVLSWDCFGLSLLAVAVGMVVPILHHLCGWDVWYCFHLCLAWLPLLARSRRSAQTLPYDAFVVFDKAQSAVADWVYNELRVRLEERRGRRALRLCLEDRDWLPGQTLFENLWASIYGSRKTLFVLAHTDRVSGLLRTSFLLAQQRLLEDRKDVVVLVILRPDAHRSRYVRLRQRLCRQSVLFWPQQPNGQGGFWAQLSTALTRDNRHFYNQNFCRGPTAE
In words: Activation of mouse TLR9 expressed in HEK293 cells assessed as NF-kappaB level at 0.3 ug/mL after 18 hrs by reporter gene assay. It is filed as cell-based. In a few lines: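 HEK293 cells stably expressing mouse TLR9 were transiently transfected with a SEAP reporter for 6 h, then stimulated with ODN at 0.1, 0.3 or 1 μg/mL for 18 h. Reporter expression is given as fold change in NF-κB activity over medium. Representative of two independent experiments.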

Assay [2] has as its system Splenocyte. In words: Immunostimulatory activity in C57BL/6 mouse splenocytes assessed as induction of IL6 secretion at 2 to 10 ug/ml after 24 hrs by sandwich ELISA. It is filed as functional, cell-based. In a few lines:
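C57BL/6 splenocytes (mice 5–8 weeks) at 5 × 10^6 cells/mL in RPMI complete medium. ODNs dissolved in PBS were added and the cells incubated at 37 °C for 24 h. Supernatant IL-12 or IL-6 was measured by sandwich ELISA. Runs were done two or three times, in duplicate per concentration.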

The subject of assay [3] is Splenocyte. Briefly: Inhibition of 5'-CTATCTGACGTTCTCTGT-3'-induced IL12 secretion in C57BL/6 mouse splenocytes at 4 ug/ml after 24 hrs by sandwich ELISA. It is filed as functional, cell-based. In a few lines:
(§1)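 Splenocytes from 5–8-week C57BL/6 mice, 5 × 10^6 cells/mL in RPMI complete medium, were co-incubated with the TLR9 agonist ODN (1 µg/mL) plus test ODN at 1 or 4 µg/mL, or over a concentration series, at 37 °C for 24 h. Supernatant IL-12 or IL-6 was measured by sandwich ELISA. Runs were done in duplicate, with three independent experiments.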
Background: In an ELISA, binding on a coated surface is turned into a signal by an enzyme label.

The subject of assay [4] is Splenocyte. Briefly: Inhibition of 5'-CTATCTGACGTTCTCTGT-3'-induced IL6 secretion in C57BL/6 mouse splenocytes at 4 ug/ml after 24 hrs by sandwich ELISA. Type of assay: functional, cell-based. A digest of the protocol: as §1
For assay [5], the system named is Mus musculus. In words: Immunostimulatory activity in C57BL/6 mouse assessed as induction of MIP-1alpha level in serum at 2 mg/kg, sc after 2 hrs by Luminex multiplex assay. Type of assay: functional, organism-based. Details: dose 2 mg/kg. A digest of the protocol: (§2)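 Female C57BL/6 mice, 5–6 weeks old, n = 3, received a single 2 mg/kg subcutaneous ODN injection in the right flank. Blood was taken by retro-orbital bleeding 2 h later. Naive mice served as baseline. Representative of three experiments.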

Assay [6] concerns Mus musculus. Briefly: Immunostimulatory activity in C57BL/6 mouse assessed as induction of IL10 level in serum at 2 mg/kg, sc after 2 hrs by Luminex multiplex assay. It is filed as functional, organism-based. Details: dose 2 mg/kg. A digest of the protocol:
as §2

In assay [7] the test system is Mus musculus. In words: Immunostimulatory activity in C57BL/6 mouse assessed as induction of KC level in serum at 2 mg/kg, sc after 2 hrs by Luminex multiplex assay. It is filed as functional, organism-based. Also on record: dose 2 mg/kg. In a few lines: as §2
The test system of assay [8] is Mus musculus. In words: Immunostimulatory activity in C57BL/6 mouse assessed as inhibition of 5'-CTATCTGACGTTCTCTGT-3'-induced MIP-1alpha production in serum at 2 mg/kg, sc administered 24 hrs prior to 5'-CTATCTGACGTTCTCTGT-3' challenge measured after 2 hrs by Luminex multiplex assay. Details: dose 2 mg/kg. Type of assay: functional, organism-based. A digest of the protocol:
(§3)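 C57BL/6 mice received 2 mg/kg ODN sc in one flank. After 24 h, the TLR9 agonist ODN was given at 0.5 mg/kg sc in the opposite flank. Blood was drawn 2 h later and serum cytokines/chemokines were quantified by Luminex multiplex assay. Percent inhibition was taken against the agonist alone. Representative of three experiments.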

Assay [9] deals with Mus musculus. Briefly: Immunostimulatory activity in C57BL/6 mouse assessed as inhibition of 5'-CTATCTGACGTTCTCTGT-3'-induced MCP1 production in serum at 2 mg/kg, sc administered 24 hrs prior to 5'-CTATCTGACGTTCTCTGT-3' challenge measured after 2 hrs by Luminex multiplex assay. Type of assay: functional, organism-based. Details: dose 2 mg/kg. In a few lines: as §3
Assay [10] deals with Mus musculus. Briefly: Immunostimulatory activity in C57BL/6 mouse assessed as inhibition of 5'-CTATCTGACGTTCTCTGT-3'-induced KC production in serum at 2 mg/kg, sc administered 24 hrs prior to 5'-CTATCTGACGTTCTCTGT-3' challenge measured after 2 hrs by Luminex multiplex assay. Type of assay: functional, organism-based. Details: dose 2 mg/kg. In a few lines: as §3

Regarding `CO[C@@H]1[C@H](OP(=O)(S)OC[C@H]2O[C@@H](n3cnc4c(=O)[nH]c(N)nc43)C[C@@H]2OP(=O)(S)OC[C@H]2O[C@@H](n3cc(C)c(=O)[nH]c3=O)C[C@@H]2OP(=O)(S)OC[C@H]2O[C@@H](n3cc(C)c(=O)[nH]c3=O)C[C@@H]2OP(=O)(S)OC[C@H]2O[C@@H](n3ccc(N)nc3=O)C[C@@H]2OP(=O)(S)OC[C@H]2O[C@@H](n3cc(C)c(=O)[nH]c3=O)C[C@@H]2OP(=O)(S)OC[C@H]2O[C@@H](n3ccc(N)nc3=O)C[C@@H]2OP(=O)(S)OC[C@H]2O[C@@H](n3cc(C)c(=O)[nH]c3=O)C[C@@H]2OP(=O)(S)OC[C@H]2O[C@@H](n3cnc4c(=O)[nH]c(N)nc43)C[C@@H]2OP(=O)(S)OC[C@H]2O[C@@H](n3cc(C)c(=O)[nH]c3=O)C[C@@H]2O)[C@@H](COP(=O)(S)O[C@H]2C[C@H](n3cnc4c(N)ncnc43)O[C@@H]2COP(=O)(S)O[C@H]2C[C@H](n3cnc4c(=O)[nH]c(N)nc43)O[C@@H]2COP(=O)(S)O[C@H]2C[C@H](n3cc(C)c(=O)[nH]c3=O)O[C@@H]2COP(=O)(S)O[C@H]2C[C@H](n3ccc(N)nc3=O)O[C@@H]2COP(=O)(S)O[C@H]2C[C@H](n3cc(C)c(=O)[nH]c3=O)O[C@@H]2COP(=O)(S)O[C@H]2C[C@H](n3cnc4c(N)ncnc43)O[C@@H]2COP(=O)(S)O[C@H]2C[C@H](n3cc(C)c(=O)[nH]c3=O)O[C@@H]2COP(=O)(S)O[C@H]2C[C@H](n3ccc(N)nc3=O)O[C@@H]2CO)O[C@H]1n1ccc(N)nc1=O` (stereo not given in full), the outcome (in assay [1]; with Mus musculus [5]; in the assay on Mus musculus [6]; with Mus musculus [7]) was inactive. The outcome in the assay with Splenocyte [2], in the assay on Splenocyte [3], in the assay with Splenocyte [4], with Mus musculus [8], with Mus musculus [9] and in the assay on Mus musculus [10] was Active.

Take `CO[C@@H]1[C@H](OP(=O)(S)OC[C@H]2O[C@@H](n3cc(C)c(=O)[nH]c3=O)C[C@@H]2OP(=O)(S)OC[C@H]2O[C@@H](n3cc(C)c(=O)[nH]c3=O)C[C@@H]2OP(=O)(S)OC[C@H]2O[C@@H](n3ccc(N)nc3=O)C[C@@H]2OP(=O)(S)OC[C@H]2O[C@@H](n3cc(C)c(=O)[nH]c3=O)C[C@@H]2OP(=O)(S)OC[C@H]2O[C@@H](n3ccc(N)nc3=O)C[C@@H]2OP(=O)(S)OC[C@H]2O[C@@H](n3cc(C)c(=O)[nH]c3=O)C[C@@H]2OP(=O)(S)OC[C@H]2O[C@@H](n3cnc4c(=O)[nH]c(N)nc43)C[C@@H]2OP(=O)(S)OC[C@H]2O[C@@H](n3cc(C)c(=O)[nH]c3=O)C[C@@H]2O)[C@@H](COP(=O)(S)O[C@H]2C[C@H](n3ccc(N)nc3=O)O[C@@H]2COP(=O)(S)O[C@H]2C[C@H](n3cnc4c(N)ncnc43)O[C@@H]2COP(=O)(S)O[C@H]2C[C@H](n3cnc4c(=O)[nH]c(N)nc43)O[C@@H]2COP(=O)(S)O[C@H]2C[C@H](n3cc(C)c(=O)[nH]c3=O)O[C@@H]2COP(=O)(S)O[C@H]2C[C@H](n3ccc(N)nc3=O)O[C@@H]2COP(=O)(S)O[C@H]2C[C@H](n3cc(C)c(=O)[nH]c3=O)O[C@@H]2COP(=O)(S)O[C@H]2C[C@H](n3cnc4c(N)ncnc43)O[C@@H]2COP(=O)(S)O[C@H]2C[C@H](n3cc(C)c(=O)[nH]c3=O)O[C@@H]2COP(=O)(S)O[C@H]2C[C@H](n3ccc(N)nc3=O)O[C@@H]2CO)O[C@H]1n1cnc2c(=O)[nH]c(N)nc21` (stereo not given in full): the outcome (in [1]; with Mus musculus [5]; in the assay on Mus musculus [6]; in the assay on Mus musculus [7]) was inactive. Besides, the result in the assay with Splenocyte [2], with Splenocyte [3], with Splenocyte [4], in the assay on Mus musculus [8], with Mus musculus [9] and in the assay on Mus musculus [10] was Active.

For `Cc1cn([C@@H]2O[C@H](COP(=O)(S)O[C@H]3C[C@H](n4ccc(N)nc4=O)O[C@@H]3COP(=O)(S)O[C@H]3C[C@H](n4cc(C)c(=O)[nH]c4=O)O[C@@H]3COP(=O)(S)O[C@H]3C[C@H](n4ccc(N)nc4=O)O[C@@H]3COP(=O)(S)O[C@H]3C[C@H](n4cc(C)c(=O)[nH]c4=O)O[C@@H]3COP(=O)(S)O[C@H]3C[C@H](n4cc(C)c(=O)[nH]c4=O)O[C@@H]3COP(=O)(S)O[C@H]3C[C@H](n4cnc5c(=O)[nH]c(N)nc54)O[C@@H]3COP(=O)(S)O[C@H]3C[C@H](n4ccc(N)nc4=O)O[C@@H]3COP(=O)(S)O[C@H]3C[C@H](n4cnc5c(N)ncnc54)O[C@@H]3COP(=O)(S)O[C@H]3C[C@H](n4cnc5c(=O)[nH]c(N)nc54)O[C@@H]3COP(=O)(S)O[C@H]3C[C@H](n4cc(C)c(=O)[nH]c4=O)O[C@@H]3COP(=O)(S)O[C@H]3C[C@H](n4ccc(N)nc4=O)O[C@@H]3COP(=O)(S)O[C@H]3C[C@H](n4cc(C)c(=O)[nH]c4=O)O[C@@H]3COP(=O)(S)O[C@H]3C[C@H](n4cnc5c(N)ncnc54)O[C@@H]3COP(=O)(S)O[C@H]3C[C@H](n4cc(C)c(=O)[nH]c4=O)O[C@@H]3COP(=O)(S)O[C@@H]3C[C@@H](n4ccc(N)nc4=O)O[C@H]3CO)[C@@H](OP(=O)(S)OC[C@H]3O[C@@H](n4cnc5c(=O)[nH]c(N)nc54)C[C@@H]3OP(=O)(S)OC[C@H]3O[C@@H](n4cc(C)c(=O)[nH]c4=O)C[C@@H]3O)[C@H]2O)c(=O)[nH]c1=O` (stereo not given in full), the result (in assay [1]; in the assay on Mus musculus [5]; with Mus musculus [6]; in the assay with Mus musculus [7]) was inactive. Besides, the outcome with Splenocyte [2], in the assay with Splenocyte [3], in the assay with Splenocyte [4], with Mus musculus [8], in the assay on Mus musculus [9] and in the assay with Mus musculus [10] was Active.

These data come from ChEMBL document CHEMBL1152452, “Modifications incorporated in CpG motifs of oligodeoxynucleotides lead to antagonist activity of toll-like receptors 7 and 9” (2009).
